{"source": "PubChem BioAssay AID624038", "about": "(The Scripps Research Institute Molecular Screening Center, 2012)", "note": "Out of some 360,000 compounds screened, about 1,100 (0.31%) were called active. The sample holds actives, similar compounds and a random draw of the others, so the mix is not that of the screen. Unmarked numbers belong to inactive results.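 Rule for the calls: active = activation above the run cutoff, the mean activation of all test compounds plus 3 SD (cut at about 18% in these data); inactive = the rest.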"}
{"target": "Muscarinic acetylcholine receptor M5 (Homo sapiens) (UniProt P08912)", "sequence (P08912 whole entry, looked up)": "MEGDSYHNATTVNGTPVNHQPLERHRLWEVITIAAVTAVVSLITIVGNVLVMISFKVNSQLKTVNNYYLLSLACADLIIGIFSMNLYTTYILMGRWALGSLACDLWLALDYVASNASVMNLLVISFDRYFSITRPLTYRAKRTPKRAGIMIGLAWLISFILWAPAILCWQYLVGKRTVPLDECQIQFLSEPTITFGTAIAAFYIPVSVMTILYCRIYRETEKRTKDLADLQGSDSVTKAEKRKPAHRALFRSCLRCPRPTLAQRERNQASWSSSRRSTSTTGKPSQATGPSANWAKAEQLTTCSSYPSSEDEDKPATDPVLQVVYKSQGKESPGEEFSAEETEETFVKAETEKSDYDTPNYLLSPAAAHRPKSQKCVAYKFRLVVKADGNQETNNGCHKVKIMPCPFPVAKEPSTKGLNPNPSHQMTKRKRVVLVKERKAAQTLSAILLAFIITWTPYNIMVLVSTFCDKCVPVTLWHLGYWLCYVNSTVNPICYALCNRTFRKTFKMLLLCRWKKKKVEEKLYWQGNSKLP", "assay": "CHRM5 PAMs potentiating acetylcholine calcium signal – CHO-K1 cells, Fluo-8 calcium fluorescence, primary screen (AID 624038)", "conditions": "CHO-K1 hM5, Fluo-8 calcium, ACh EC20 PAM; at 3 µM; stronger effect = higher value; 0% = ACh EC20, 100% = ACh EC100", "procedure,_shortened": "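System: CHO-K1 cell line with stable human muscarinic M5 receptor expression | Also added: EC20 acetylcholine as agonist stimulus | Compound: One concentration, 3 µM final (nominal) | Timing: Fluo-8 loading 80 min at 37 °C plus 30 min room temperature | Measured by: Fluo-8 calcium dye fluorescence, kinetic read | Read-out basis: % activation, ACh-normalized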"}
{"smiles": "Cc1cc(C(=O)OCC(=O)Nc2nccs2)c2ccccc2n1", "activation": "-1.11%"}
{"smiles": "COc1ccc(/C=C(/NC(=O)c2ccco2)C(=O)Nc2ccc(C(C)=O)cc2)cc1", "activation": "5.57%"}
{"smiles": "CC(C)Oc1ccc(CN2CCC(n3nccc3NC(=O)c3cccnc3)CC2)cc1", "activation": "0.11%"}
{"smiles": "O=C(CNc1cccc(S(=O)(=O)N2CCCCC2)c1)Nc1ccccc1F", "activation": "2.99%"}
{"smiles": "CCNC(=O)CC1C(=O)N(c2ccc(F)cc2)C(=O)N1Cc1cccs1", "note": "(stereo not drawn)", "activation": "-0.18%"}
{"smiles": "CCOC(=O)c1c(C)[nH]c(C(=O)NCCN2CCOCC2)c1C", "activation": "-4.21%"}
{"smiles": "CC(=O)N1CCN(CCN=CC2=C(O)CC(C)(C)CC2=O)CC1", "activation": "-3.36%"}
{"smiles": "Cc1ccc(OCC(=O)N2CCN(S(=O)(=O)c3ccc(Cl)s3)CC2)cc1C", "activation": "6.01%"}
{"smiles": "COC(=O)c1sc(SC)c(S(=O)(=O)C(C)C)c1N/N=C(\\C#N)S(=O)(=O)c1ccccn1", "activation": "3.1%"}
{"smiles": "CCCCn1nc(C(=O)OCC(=O)Nc2sccc2C(N)=O)c2ccccc2c1=O", "activation": "-5.8%"}
{"smiles": "CCOC(=O)C1CCCN(C(=O)c2ccc(N(C)C)cc2)CC1", "note": "(stereo not drawn)", "activation": "-2.3%"}
{"smiles": "CCCC(C)NC(=O)C1CCN(C(=O)C2CC(=O)N(c3ccc(C)cc3)C2)CC1", "note": "(stereo not drawn)", "activation": "1.21%"}
{"smiles": "CC(N)C12CC3CC(CC(O)(C3)C1)C2", "note": "(stereo not drawn)", "activation": "-3.44%"}
{"smiles": "Cc1cc(C)n(-c2ccc3nncn3n2)n1", "activation": "0.99%"}
{"smiles": "Cc1ccc(C)c(-n2c(SCC(=O)O)nc3sc4c(c3c2=O)CCCC4)c1", "activation": "20.4% (active)"}
{"smiles": "CCCNC(=O)C1(C)CCN(Cc2ccc(Cl)c(Cl)c2)C1", "note": "(stereo not drawn)", "activation": "0.24%"}
{"smiles": "CN(C)c1ccc(NC(=S)N(CCc2ccccc2)C2CC(=O)N(c3c(Cl)cccc3Cl)C2=O)cc1", "note": "(stereo not drawn)", "activation": "8.56%"}
{"smiles": "CCN(C[C@H]1N[C@@](CC)(C(=O)OC)[C@H]2C(=O)N(C)C(=O)[C@@H]12)C(=O)Nc1ccc(F)cc1", "activation": "-0.26%"}
{"smiles": "Cc1ccc2oc(=O)c3cnn(CC(=O)N4CCN(c5ccccn5)CC4)c3c2c1", "activation": "-15.1%"}
{"smiles": "O=C(NNC(=O)C1CCN(c2ncccn2)CC1)c1ccccc1", "activation": "26.2% (active)"}
{"smiles": "CCn1c(CNC(=O)c2ccco2)nnc1SCC(=O)Nc1cccc(F)c1", "activation": "-8.95%"}
{"smiles": "CC(=O)NC(CC(=O)Nc1nccs1)c1ccccc1", "note": "(stereo not drawn)", "activation": "3.53%"}
{"smiles": "CCCCCCN1CCN(C2CN(Cc3cn(CCCCCC)nn3)S(=O)(=O)C2)CC1", "note": "(stereo not drawn)", "activation": "0.04%"}
{"smiles": "O=S(=O)(NCCc1ccccc1)c1ccccc1", "activation": "20.4% (active)"}
{"smiles": "CC(=O)Oc1ccc(-c2cccc(C(=O)N3CCCCC3)c2)cc1", "activation": "-3.42%"}
{"smiles": "O=C(COC(=O)c1ccc(Cl)nc1)NCc1cccs1", "activation": "-12.7%"}
{"smiles": "CCCC1=Nc2cc(C(=O)NCc3ccco3)ccc2Sc2ccccc21", "activation": "19.8% (active)"}
{"smiles": "CCOC1CS(=O)(=O)CC1OCC", "note": "(stereo not drawn)", "activation": "27.7% (active)"}
{"smiles": "CCCCn1c(N)c(N(CCC(C)C)C(=O)CC2OC(=O)c3ccccc32)c(=O)[nH]c1=O", "note": "(stereo not drawn)", "activation": "-2.77%"}
{"smiles": "COc1ccc(N2CCN(CCCNC(=O)C3CCN(S(=O)(=O)N4CCOCC4)CC3)CC2)cc1", "activation": "-0.18%"}
{"smiles": "CC(=O)Nc1ccc(N2C(=O)C3C4C=CC(CC4)C3C2=O)cc1", "note": "(stereo not drawn)", "activation": "3.09%"}
{"smiles": "CC(=O)c1c(C)[nH]c(C(=O)NCCCN2CCCC2)c1C", "activation": "18.1% (active)"}
{"smiles": "COCCNc1nc(N)c([N+](=O)[O-])c(NCCO)n1", "activation": "-6.19%"}
{"smiles": "Cc1ccc(C(=O)NC2CCN(C(=O)Nc3ccc(F)cc3)CC2)cc1", "activation": "-2.54%"}
{"smiles": "Cn1nccc1NC(=O)CC(CC(=O)O)c1ccccc1", "note": "(stereo not drawn)", "activation": "-3.88%"}
{"smiles": "COc1cc(OC)c(NC(=O)C2CCCN2C(=O)OCc2ccccc2)cc1Cl", "note": "(stereo not drawn)", "activation": "2.68%"}
{"smiles": "COc1ccc(OC)c(S(=O)(=O)NCCC(C)C)c1", "activation": "3.29%"}
{"smiles": "Cc1c(-c2ccccc2)nc(N)c(C#N)c1-c1cccs1", "activation": "-5.86%"}
{"smiles": "CC(C)CN(C(=O)CSc1nncn1C)C1CCS(=O)(=O)C1", "note": "(stereo not drawn)", "activation": "11.7%"}
{"smiles": "COc1cccc(N(CC(=O)NC2CCCCCC2)S(=O)(=O)c2ccccc2)c1", "activation": "-3.45%"}
{"smiles": "O=C(CCN1C(=O)[C@@H]2Cc3ccccc3CN2C1=O)NCCc1ccccc1", "activation": "-2.71%"}
{"smiles": "CN(C)c1ccc(/C=N/NC(=O)C(O)c2ccc(Br)cc2)cc1", "note": "(stereo not drawn)", "activation": "20.2% (active)"}
{"smiles": "Cc1cc(C)cc(C(=O)N2CCN=C2SCc2ccc([N+](=O)[O-])cc2)c1", "activation": "-5.65%"}
{"smiles": "CCN(CCn1cccn1)C(=O)CC1C(=O)NCCN1Cc1cccc(OC)c1OC", "note": "(stereo not drawn)", "activation": "-1.21%"}
{"smiles": "Cc1ccc(CNC(=O)CCN2C(=O)[C@@H]3Cc4ccccc4CN3C2=O)cc1", "activation": "-3.61%"}
{"smiles": "COc1cc(CNCc2ccc3c(c2)OCO3)c([N+](=O)[O-])cc1OC", "activation": "-5.12%"}
{"smiles": "O=C(NNc1nc(N2CCCC2)nc(N2CCCC2)n1)c1ccccc1", "activation": "6.43%"}
{"smiles": "N#CC1=C(N)OC2=C(C(=O)CCC2)C1C1CC=CCC1", "note": "(stereo not drawn)", "activation": "-4.35%"}
{"smiles": "C[C@H](NC(=O)c1[nH]cnc1C(=O)Nc1nccs1)c1ccccc1", "activation": "6.95%"}
{"smiles": "COC(c1ccccc1)c1nnc(CCC(=O)N2CCN(CCOc3ccccc3)CC2)o1", "note": "(stereo not drawn)", "activation": "20% (active)"}
{"smiles": "Cc1ccc2[nH]c(=O)c(COC(=O)c3ccccn3)cc2c1", "activation": "-8.69%"}
{"smiles": "C[C@@H]1CC[C@]2(O[C@@H](CCO)C[C@H](O)[C@H]2O)O1", "activation": "3.31%"}
{"smiles": "Cc1ccc(S(=O)(=O)NNC(=O)/C=C/c2cccc(F)c2)cc1", "activation": "-0.46%"}
{"smiles": "CCC(=O)c1ccc(OCC(O)CN2CCN(c3cccc(C(F)(F)F)c3)CC2)cc1", "note": "(stereo not drawn)", "activation": "-10.8%"}
{"smiles": "CCOc1ccc(S(=O)(=O)N2CCCC(C(=O)N3CCC(C(N)=O)CC3)C2)cc1Cl", "note": "(stereo not drawn)", "activation": "5.31%"}
{"smiles": "CCCCNC(=O)N(O)C1N(/N=C/c2ccccc2O)C(=S)SC1(C)C", "note": "(stereo not drawn)", "activation": "-0.6%"}
{"smiles": "CCCn1c(O)c(CN2CCCC(C)C2)c(C)c(C#N)c1=O", "note": "(stereo not drawn)", "activation": "-2.92%"}
{"smiles": "Cc1ccc(C(C(=O)NCc2ccco2)N(CC2CCCO2)C(=O)Cn2nnc3ccccc32)cc1", "note": "(stereo not drawn)", "activation": "-1.09%"}
{"smiles": "CCOC(=O)c1cnc(-n2nc(C)cc2C)nc1-n1nc(C)cc1C", "activation": "37.3% (active)"}
{"smiles": "OCC[C@H]1C[C@H](O)[C@@H](O)[C@]2(CCCCO2)O1", "activation": "19.8% (active)"}
{"smiles": "CCCC(C)n1[nH]c(=O)c2c(C)cc(C)nc21", "note": "(stereo not drawn)", "activation": "4.59%"}
{"smiles": "Cc1ccc(-c2nnc(CN3CCN(C)CC3)o2)cc1", "activation": "5.27%"}
{"smiles": "C=CCN1C(=O)C(O)(CC(=O)c2ccccn2)c2ccccc21", "note": "(stereo not drawn)", "activation": "0.57%"}
{"smiles": "CCOC(=O)c1ccc2c(c1)nc(SCC(=O)NC(C)C)n2CC", "activation": "0.07%"}
{"smiles": "Cc1c(-c2cccc(Cl)c2)nc2ccccc2c1C(=O)OCC(=O)N(C)C1CCS(=O)(=O)C1", "note": "(stereo not drawn)", "activation": "20.2% (active)"}
{"smiles": "Cc1ccc(C(=O)OC2=CC(=O)CC(C)(C)C2)cc1", "activation": "0.4%"}
{"smiles": "Cn1ncc(Br)c1C(=O)NC1CCCC1", "activation": "36.9% (active)"}
{"smiles": "CCc1ccc(N(CC)c2ncnc3nc[nH]c23)cc1", "activation": "-3.31%"}
{"smiles": "COC(=O)c1ccc(NC(=O)C23CC4CC(C2)CC(n2cnc(Cl)n2)(C4)C3)cc1", "activation": "3.27%"}
{"smiles": "CCOc1ccc(NC(=O)CCC(=O)NNC(=O)NC2CCCCC2)cc1", "activation": "21.3% (active)"}
{"smiles": "COc1ccc(S(=O)(=O)N2CCN(CC(=O)N3CCNC3=O)CC2)cc1OC", "activation": "2.2%"}
{"smiles": "CCc1c(C)sc(NC(=O)c2cccs2)c1C(N)=O", "activation": "-8.58%"}
{"smiles": "COc1cc(Cn2c3ccc(NC(=O)CC(C)c4ccccc4)cc3c(=O)n2C)ccc1F", "note": "(stereo not drawn)", "activation": "-5.77%"}
{"smiles": "CN(Cc1ccccc1)C(=O)C(=O)c1cn(CC(=O)N2CCCC2)c2ccccc12", "activation": "-2.13%"}
{"smiles": "CN(C)Cc1c(C#N)c2ccccc2n1C", "activation": "18.2% (active)"}
{"smiles": "Cc1cc(C)n(Cc2cnc(N3CCOCC3)s2)n1", "activation": "-0.72%"}
{"smiles": "CCc1ccc(NC(=O)C(=O)N/N=C(\\C)CC(=O)NCCOC)cc1", "activation": "3.15%"}
{"smiles": "Oc1c(C(c2ccco2)N2CCC3(CC2)OCCO3)sc2ncnn12", "note": "(stereo not drawn)", "activation": "-1.05%"}
{"smiles": "COc1ccc(C(C(=O)NC2CCCCC2)N(C(=O)c2snc(C(N)=O)c2N)c2ccccc2OC)cc1", "note": "(stereo not drawn)", "activation": "-2.86%"}
{"smiles": "CCc1nn(CCCC(=O)NCc2ccc(C)cc2)c(=O)c2cc3occc3n12", "activation": "2.21%"}
{"smiles": "NC1=C([N+](=O)[O-])C(c2ccccc2)C2=C(CCCC2=O)O1", "note": "(stereo not drawn)", "activation": "23.6% (active)"}
{"smiles": "CC(C)(C)C1CCC(OC(=O)CCC(=O)Nc2ccccc2)CC1", "note": "(stereo not drawn)", "activation": "-2.13%"}
{"smiles": "O=C(c1ccco1)N1CCN(CCOc2ccccc2)CC1", "activation": "2.94%"}
{"smiles": "CC(C)(C)NC(=O)CN(C(=O)c1ccc(Cl)nc1)c1cccc2ccccc12", "activation": "22.9% (active)"}
{"smiles": "COc1cc(C(=O)OCC(=O)NC(C)CCc2ccccc2)cc(OC)c1OC", "note": "(stereo not drawn)", "activation": "-10.1%"}
{"smiles": "CCOC(=O)N1CCC(NC(=O)C(C)n2c3ccccc3c3cnn(C)c(=O)c32)CC1", "note": "(stereo not drawn)", "activation": "-5.66%"}
{"smiles": "CCc1nnc(NS(=O)(=O)c2ccc(NC(=S)NC(=O)/C=C/c3cccs3)cc2)s1", "activation": "2.07%"}
{"smiles": "CCC1=[N+]([O-])C(C)(/C(C)=N\\O)N(O)C1(C)C", "note": "(stereo not drawn)", "activation": "3.88%"}
{"smiles": "Cc1nn(Cc2ccccc2)c(C)c1NS(=O)(=O)c1ccccc1", "activation": "-9.59%"}
{"smiles": "CCN(C(=O)CSc1nnc(-c2ccncc2)o1)c1ccccc1", "activation": "-1.49%"}
{"smiles": "O=C(O)C(CCc1ccccn1)c1ccccc1", "note": "(stereo not drawn)", "activation": "19.2% (active)"}
{"smiles": "CC(=O)c1c(C)[nH]c(C(=O)NCc2ccc(C)cc2)c1C", "activation": "11.5%"}
{"smiles": "CCN(CC)Cc1csc2ccc(Br)cc12", "activation": "-8.32%"}
